Measured values as given in ChEMBL document CHEMBL3603733, “Synthesis and biological evaluation of (3',5'-dichloro-2,6-dihydroxy-biphenyl-4-yl)-aryl/alkyl-methanone selective CB2 inverse agonist” (Bioorg Med Chem, 2015).
The source made the active and inactive calls. The rule behind the calls is not given here.

Assays:
Homo sapiens = species: Homo sapiens; assay: Selectivity ratio of Ki for CB1 receptor (unknown origin) to Ki for CB2 receptor (unknown origin)
Cannabinoid receptor 1 [1] = molecular target: T1, Cannabinoid receptor 1 (Homo sapiens, UniProt P21554); assay: Inverse agonist activity at CB1 receptor (unknown origin) expressed in HEK cells assessed as increase in cAMP production measured at 50 mins by ACTOne dye-based fluorescence assay in presence of forskolin and Ro 20-1724; assay type: functional, cell-based, HEK293
How it was run: (§1)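 HEK-CNG+CB1 or HEK-CNG+CB2 cells, plus parental HEK-CNG, were plated at 50,000 cells/well in DMEM with 10% FBS the day before. Membrane potential dye was loaded for 1 h in the dark at room temperature. Ligands were added at 5x10⁻⁶ to 5x10⁻¹⁰ final, with 25 µM Ro 20-1724 and 800 nM forskolin, in DPBS with 2.5% DMSO. Fluorescence (Ex 540, Em 590 nm) was read at 50 min. At least six biological replicates were run, with non-linear fitting.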

Cannabinoid receptor 1 [2] = molecular target: T1, Cannabinoid receptor 1; assay: Inverse agonist activity at CB1 receptor (unknown origin) expressed in HEK cells assessed as increase in cAMP production at 5 x 10^-6 to 5 x 10^-10 M measured at 50 mins by ACTOne dye-based fluorescence assay in presence of forskolin and Ro 20-1724 relative to control; assay type: functional, cell-based; settings: HEK293; how it was run: as §1
Cannabinoid receptor 2 [3] = molecular target: T2, Cannabinoid receptor 2 (Homo sapiens, UniProt P34972); assay: Inverse agonist activity at CB2 receptor (unknown origin) expressed in HEK cells assessed as increase in cAMP production measured at 50 mins by ACTOne dye-based fluorescence assay in presence of forskolin and Ro 20-1724; assay type: functional, cell-based, HEK293
How it was run: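 HEK-CNG+CB1 or HEK-CNG+CB2 cells, plus parental HEK-CNG, were plated at 50,000 cells/well in DMEM with 10% FBS the day before. Membrane potential dye was loaded for 1 h in the dark at room temperature. At least six biological replicates were run, with non-linear fitting.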

Cannabinoid receptor 2 [4] = molecular target: T2, Cannabinoid receptor 2; assay: Inverse agonist activity at CB2 receptor (unknown origin) expressed in HEK cells assessed as increase in cAMP production at 5 x 10^-6 to 5 x 10^-10 M measured at 50 mins by ACTOne dye-based fluorescence assay in presence of forskolin and Ro 20-1724 relative to control; assay type: functional, cell-based; settings: HEK293; how it was run: as §1
Cannabinoid receptor 1 [5] = molecular target: T1, Cannabinoid receptor 1; assay: Displacement of [3H]-CP55940 from CB1 receptor (unknown origin) expressed in HEK-CNG cell membranes after 90 mins by liquid scintillation counting analysis
Cannabinoid receptor 2 [6] = molecular target: T2, Cannabinoid receptor 2; assay: Displacement of [3H]-CP55940 from CB2 receptor (unknown origin) expressed in HEK-CNG cell membranes after 90 mins by liquid scintillation counting analysis
Cannabinoid receptor 2 [7] = molecular target: T2, Cannabinoid receptor 2; assay: Non-competitive antagonist activity at CB2 receptor (unknown origin) expressed in HEK cells incubated in dark condition for 30 mins prior to CP55940 addition measured at 50 mins by Schild plot analysis; assay type: cell-based; settings: HEK293
How it was run: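 HEK-CNG+CB2 cells were loaded with membrane potential dye. After 30 min, antagonist in DPBS with 2.5% DMSO was added and incubated 30 more min in the dark at room temperature. CP 55,940 was then added with 25 µM Ro 20-1724 and 800 nM forskolin (final). Fluorescence was read at 50 min.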

T1 sequence (P21554 whole entry): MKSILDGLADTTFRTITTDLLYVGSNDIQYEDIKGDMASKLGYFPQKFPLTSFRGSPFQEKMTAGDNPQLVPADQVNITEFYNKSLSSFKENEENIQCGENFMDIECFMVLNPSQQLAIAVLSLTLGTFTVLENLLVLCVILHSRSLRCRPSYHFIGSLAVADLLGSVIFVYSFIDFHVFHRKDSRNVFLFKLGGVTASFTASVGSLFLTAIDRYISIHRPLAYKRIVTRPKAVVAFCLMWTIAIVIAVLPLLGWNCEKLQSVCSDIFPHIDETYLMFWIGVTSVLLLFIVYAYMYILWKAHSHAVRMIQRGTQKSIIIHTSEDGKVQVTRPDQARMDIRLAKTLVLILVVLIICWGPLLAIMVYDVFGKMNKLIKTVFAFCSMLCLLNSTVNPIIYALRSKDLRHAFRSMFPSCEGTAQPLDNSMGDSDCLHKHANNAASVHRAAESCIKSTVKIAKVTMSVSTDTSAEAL
T2 sequence (P34972 whole entry): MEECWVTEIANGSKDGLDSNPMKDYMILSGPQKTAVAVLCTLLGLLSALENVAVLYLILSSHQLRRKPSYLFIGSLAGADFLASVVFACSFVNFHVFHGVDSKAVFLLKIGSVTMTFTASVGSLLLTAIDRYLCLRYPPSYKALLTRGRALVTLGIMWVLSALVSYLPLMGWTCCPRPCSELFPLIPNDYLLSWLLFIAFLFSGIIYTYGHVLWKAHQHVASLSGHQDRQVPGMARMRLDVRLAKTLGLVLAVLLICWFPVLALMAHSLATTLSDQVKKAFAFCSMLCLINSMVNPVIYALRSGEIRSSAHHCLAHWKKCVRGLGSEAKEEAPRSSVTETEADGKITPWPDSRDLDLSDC

SMILES | Ratio Ki (Homo sapiens) | EC50 (Cannabinoid receptor 1 [1]; read-out: EC50) [µM] | Efficacy (Cannabinoid receptor 1 [2]) | EC50 (Cannabinoid receptor 2 [3]; read-out: EC50) [µM] | Efficacy (Cannabinoid receptor 2 [4]) | Ki (Cannabinoid receptor 1 [5]) [µM] | Ki (Cannabinoid receptor 2 [6]) [µM] | EC50 (Cannabinoid receptor 1 [1]; hek293) | EC50 (Cannabinoid receptor 2 [3]; hek293) | inhibition (Cannabinoid receptor 2 [7])
O=C(c1ccc(Cl)cc1)c1cc(O)c(-c2cc(Cl)cc(Cl)c2)c(O)c1 | 38.5 | 3.28 | 169% | 0.0897 | 119% | 4.65 | 0.121 |  |  | 
CCCCCCC(=O)c1cc(O)c(-c2cc(Cl)cc(Cl)c2)c(O)c1 |  |  |  |  |  | > 10 | > 10 | Not Active | Not Active | 
Cc1cc(C)cc(C(=O)c2cc(O)c(-c3cc(Cl)cc(Cl)c3)c(O)c2)c1 |  |  | inactive |  | inactive | > 10 | > 10 | Not Active | Not Active | 
CC(C)(C)c1ccc(C(=O)c2cc(O)c(-c3cc(Cl)cc(Cl)c3)c(O)c2)cc1 |  |  |  | 3.97 | 275% | 2.53 | 3.17 | Not Active |  | 
O=C(c1ccc(O)cc1)c1cc(O)c(-c2cc(Cl)cc(Cl)c2)c(O)c1 |  |  | inactive | > 5 | 75.6% | > 10 | > 10 | Not Active |  | 
COc1cc(C(=O)c2ccc(C)cc2)cc(O)c1-c1cc(Cl)cc(Cl)c1 |  |  |  | > 5 | 129% | > 10 | > 10 | Not Active |  | 
COc1cc(C(=O)c2ccc(C)cc2)cc(OC)c1-c1cc(Cl)cc(Cl)c1 |  |  | inactive |  | inactive | > 10 | > 10 | Not Active | Not Active | 
COc1cc(C(=O)c2ccc(Cl)cc2)cc(OC)c1-c1cc(Cl)cc(Cl)c1 |  |  |  |  |  | > 10 | > 10 | Not Active | Not Active | 
O=C(c1ccc(C(F)(F)F)cc1)c1cc(O)c(-c2cc(Cl)cc(Cl)c2)c(O)c1 |  | > 5 | 37% | > 5 | 49.7% | > 10 | > 10 |  |  | 
CCc1cccc(C(=O)c2cc(O)c(-c3cc(Cl)cc(Cl)c3)c(O)c2)c1 | > 5.82 |  | inactive | > 5 | 184% | > 10 | 1.72 | Not Active |  | 
CC(C)c1ccc(C(=O)c2cc(O)c(-c3cc(Cl)cc(Cl)c3)c(O)c2)cc1 |  |  |  | 0.182 | 56% | 3.33 | 0.161 | Not Active |  | 
CCCCc1ccc(C(=O)c2cc(OC)c(-c3cc(Cl)cc(Cl)c3)c(OC)c2)cc1 |  |  | inactive |  | inactive | > 10 | > 10 | Not Active | Not Active | 
O=C(c1cc(O)c(-c2cc(Cl)cc(Cl)c2)c(O)c1)C1CCCCC1 | 0.19 | > 5 | inactive | 2.54 | inactive | 0.299 | 1.59 |  |  | 
COc1cc(C(=O)c2ccc(Cl)cc2)cc(O)c1-c1cc(Cl)cc(Cl)c1 |  | 2.88 | 71.3% | > 5 | 97.5% | > 10 | > 10 |  |  | 
CCc1ccc(C(=O)c2cc(O)c(-c3cc(Cl)cc(Cl)c3)c(O)c2)cc1 |  |  |  | 0.0295 | 52.2% | 1.14 | 0.0376 | Not Active |  | Active
Cc1cccc(C(=O)c2cc(O)c(-c3cc(Cl)cc(Cl)c3)c(O)c2)c1 |  |  |  |  |  | > 10 | 2.62 | Not Active | Not Active | 
CCCCc1ccc(C(=O)c2cc(O)c(-c3cc(Cl)cc(Cl)c3)c(O)c2)cc1 | > 21.5 |  | inactive | 0.254 | 176% | > 10 | 0.464 | Not Active |  | Active
Cc1ccc(C(=O)c2cc(O)c(-c3cc(Cl)cc(Cl)c3)c(O)c2)cc1 | 36.6 |  | inactive | 0.118 | 230% | 9.43 | 0.258 | Not Active |  | 
CCCc1ccc(C(=O)c2cc(O)c(-c3cc(Cl)cc(Cl)c3)c(O)c2)cc1 |  |  |  | 0.0288 | 50% | > 10 | 0.0599 | Not Active |  | 
CCCCc1ccc(C(=O)c2cc(O)c(-c3cc(Cl)cc(Cl)c3)c(OC)c2)cc1 |  |  |  | > 5 | 108% | > 10 | > 10 | Not Active |  | 
O=C(c1cccc(C(F)(F)F)c1)c1cc(O)c(-c2cc(Cl)cc(Cl)c2)c(O)c1 |  |  |  |  |  | 4.13 | > 10 | Not Active | Not Active | 
O=C(c1ccccc1)c1cc(O)c(-c2cc(Cl)cc(Cl)c2)c(O)c1 | 39.4 |  | inactive |  | 54.8% |  |  | Not Active |  | Active
Cc1ccc(Cn2nc(C(=O)NC3C4(C)CCC(C4)C3(C)C)cc2-c2ccc(Cl)c(C)c2)cc1 (configuration not stated) [SR-144528] |  |  | inactive |  | 80.8% |  |  | Not Active |  | 
